ChEMBL document CHEMBL1159005, “Inhibitory effects of flavonoids on Moloney murine leukemia virus reverse transcriptase activity” (J Nat Prod, 1992)

Experiments:
[1] = tested on: Moloney murine leukemia virus; assay: Inhibition of Moloney murine leukemia virus reverse transcriptase using (riboadenylic acid)n(deoxythymidylic acid)12-18 as template primer by liquid scintillation counting
Method in brief: (§1)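 30 μl mix of 50 mM Tris-HCl pH 8.3, 75 mM KCl, 10 mM DTT, 3 mM MgCl₂, 3 μg nuclease-free BSA, 0.5 μg template-primer, 2 mM dTTP or dGTP with 0.5 μCi matching [³H]-dNTP, and 5 units MMLV RT. Incubated 37° for 30 min, stopped with EDTA. Duplicate aliquots spotted on DE-81 paper, washed, and counted by liquid scintillation.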

[2] = tested on: Moloney murine leukemia virus; assay: Inhibition of Moloney murine leukemia virus reverse transcriptase using (ribocytidylic acid)n(deoxyguanylic acid)12-18 as template primer by liquid scintillation counting; method in brief: as §1
[3] = Selectivity for Moloney murine leukemia virus reverse transcriptase over Escherichia coli DNA polymerase 1

C[C@@H]1O[C@@H](OC[C@H]2O[C@@H](Oc3c(-c4ccc(O)c(O)c4)oc4cc(O)cc(O)c4c3=O)[C@H](O)[C@@H](O)[C@@H]2O)[C@H](O)[C@H](O)[C@H]1O
ID50 [1]: 7.27 µM | ID50 [2]: 7.33 µM

O=C1CC(c2ccccc2)Oc2ccccc21 (stereo not drawn)
ID50 [1]: > 446 µM | ID50 [2]: > 446 µM

Oc1cc(O)c2c(c1)O[C@H](c1ccc(O)c(O)c1)[C@H](O)C2
ID50 [1]: 2.58 µM | ID50 [2]: 2.65 µM

O=c1cc(-c2ccccc2)oc2cc(O)ccc12
ID50 [1]: > 420 µM | ID50 [2]: > 420 µM

O=C1c2c(O)cc(O)cc2OC(c2ccc(O)c(O)c2)C1O (racemic)
fold change (FC) [3]: 10 | ID50 [1]: 2.43 µM | ID50 [2]: 2.46 µM

C[C@H]1O[C@@H](Oc2c(-c3cc(O)c(O)c(O)c3)oc3cc(O)cc(O)c3c2=O)[C@@H](O)[C@@H](O)[C@@H]1O
ID50 [1]: 10.1 µM | ID50 [2]: 9.69 µM

O=c1c(O)c(-c2ccccc2)oc2ccccc12
ID50 [1]: > 420 µM | ID50 [2]: > 420 µM

Oc1cc(O)c2c(c1)O[C@H](c1ccc(O)c(O)c1)[C@@H](O)C2
ID50 [1]: 2.75 µM | ID50 [2]: 2.86 µM

O=c1c(O)c(-c2ccc(O)c(O)c2)oc2cc(O)cc(O)c12
fold change (FC) [3]: 10 | ID50 [1]: 0.2 µM | ID50 [2]: 0.17 µM

O=c1c(O)c(-c2ccc(O)c(O)c2)oc2cc(O)ccc12
ID50 [1]: 0.28 µM | ID50 [2]: 0.24 µM

O=c1c(O)c(-c2ccc(O)cc2)oc2cc(O)cc(O)c12
fold change (FC) [3]: 10 | ID50 [1]: 1.22 µM | ID50 [2]: 1.29 µM

COc1ccc([C@@H]2CC(=O)c3c(O)cc(O)cc3O2)cc1O
ID50 [1]: 20.9 µM | ID50 [2]: 22.1 µM

O=c1c(O)c(-c2cc(O)c(O)c(O)c2)oc2cc(O)cc(O)c12
fold change (FC) [3]: 10 | ID50 [1]: 0.25 µM | ID50 [2]: 0.28 µM

O=c1c(O)c(-c2ccc(O)cc2O)oc2cc(O)cc(O)c12
fold change (FC) [3]: 10 | ID50 [1]: 1.03 µM | ID50 [2]: 1.01 µM
